Laboratory results from ChEMBL document CHEMBL1148497 (Bioorg Med Chem Lett, 2006).

Columns and labels:
[1] = tested on: HPAC; assay: Cytotoxicity against human HPAC cell line; type: functional, cell-based
How it was run: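 Human pancreatic ductal carcinoma HPAC cells grown in 1:1 DMEM/Ham's F-12 with 10% FBS at 37 °C, seeded at 2 × 10^3 cells/well. After 24 h, compounds were added from DMSO stocks (final DMSO 0.1%) for 72 h. WST-1 was then added for 3 h at 37 °C and absorbance read at 450 nm.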

[2] = tested on: Mus musculus; assay: Toxicity in BALB/c mouse at 0.5 mg/kg, ip; type: organism-based; parameters: dose 0.5 mg/kg, route intraperitoneal; conditions: in vivo
[3] = tested on: Mus musculus; assay: Hepatic toxicity in BALB/c mouse at 0.5 mg/kg, ip; type: organism-based; parameters: dose 0.5 mg/kg, route intraperitoneal; conditions: in vivo

With `CCC(=C/[C@H](C)C/C=C/C(C)=C/[C@@H](CO)C(=O)[C@@H](C)[C@H](O)[C@@H](C)C/C(C)=C/C(=O)O)/C=C/[C@H]1CC(C)=CC(=O)O1` the IC50 [1] was 0.309 nM, the Activity [2] was “Non-toxic” and the Activity [3] was “Non-toxic”.
